Read-outs that look alike come from different tables or passages of the source.
How the values were obtained:
[1] = tested on: E. granulosus ss protoscoleces (PSCs); assay: E. granulosus ss PSC killing assay; format: cell-based, Echinococcus granulosus sensu stricto; conditions: Echinococcus granulosus, 24 h, read-out: LC50 (protoscolicidal activity)
How it was run: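 Protoscoleces were aspirated from cysts in naturally infected sheep livers and cultured by a prior method. Wells held 200 PSCs; test compound from a 10× aqueous stock, final 34–114 μM; medium-only control. Incubation was 24 h at 37 °C, 5% CO2. Viability: 0.1% methylene blue for 5 min, with blue PSCs scored dead under an inverted microscope. Triplicate; LC50 by nonlinear regression.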

E. granulosus ss cysts [2] = assay: In vivo efficacy, intraperitoneal administration, secondarily infected mice; parameters: species or system Echinococcus granulosus sensu stricto
How it was run: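 Female BALB/c mice, 6–8 weeks, were infected intraperitoneally with microcysts and randomised at 3 months. Test compound in saline at 14, 28 or 57 mg/kg (n = 10 each), 1.0 ml i.p. once daily for 3 days; saline controls n = 12. Necropsy 2 weeks post-treatment. Cysts were weighed, and viability was scored by morphology: type 1 alive, types 2–3 dead. Kruskal-Wallis test.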

E. granulosus ss cysts [3] = assay: In vivo efficacy, oral administration, secondarily infected mice; parameters: species or system Echinococcus granulosus sensu stricto
How it was run: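 Microcyst-infected female BALB/c mice (3 months post-infection), 10 per group, were gavaged once daily for 30 days with 0.2 ml. Test compound 57 mg/kg was given in deionised water, albendazole 50 mg/kg in 0.5% carboxymethyl cellulose, and controls received deionised water. Necropsy 2 weeks post-treatment. Cysts were weighed and scored alive or dead by morphological type. One-way ANOVA or Kruskal-Wallis test.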

E. granulosus ss cysts [4] = assay: Microinjection treatment of cysts; format: in vivo, Echinococcus granulosus sensu stricto
[5] = In vivo pharmacokinetics and tissue distribution; parameters: species or system mice; conditions: for Kp: male, ICR, mouse, intraperitoneal, 57 mg/kg
How it was run: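 Male ICR mice (20–22 g, 3 per time point) received a single 57 mg/kg i.p. dose. Plasma was precipitated with acetonitrile containing internal standards and centrifuged at 2600 g for 10 min at 4 °C. Liver and lung were homogenised in 4 volumes of 100 mM phosphate buffer, pH 7.4, and processed alike. Samples taken 0.25–48 h were measured by LC-MS/MS and analysed non-compartmentally.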

CYP1A2 = biological target: T1, CYP1A2 (Homo sapiens, UniProt P05177); assay: CYP450 inhibition assay, human liver microsomes; format: in vitro ADME
T1 sequence (P05177 1-516): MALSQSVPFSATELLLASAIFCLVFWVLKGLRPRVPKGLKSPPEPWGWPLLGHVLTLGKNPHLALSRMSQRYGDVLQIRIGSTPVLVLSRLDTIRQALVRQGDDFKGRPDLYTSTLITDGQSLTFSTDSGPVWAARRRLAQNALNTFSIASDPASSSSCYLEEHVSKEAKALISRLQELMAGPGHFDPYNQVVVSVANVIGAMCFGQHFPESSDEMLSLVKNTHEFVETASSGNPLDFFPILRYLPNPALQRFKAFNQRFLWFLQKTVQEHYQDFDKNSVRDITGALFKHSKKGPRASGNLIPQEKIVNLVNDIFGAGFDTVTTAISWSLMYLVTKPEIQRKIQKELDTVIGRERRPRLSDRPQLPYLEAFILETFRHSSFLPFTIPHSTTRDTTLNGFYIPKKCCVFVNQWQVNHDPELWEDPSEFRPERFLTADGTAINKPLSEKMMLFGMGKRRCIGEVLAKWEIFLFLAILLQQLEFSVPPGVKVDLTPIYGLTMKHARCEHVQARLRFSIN

CYP2C9 = CYP2C9 (Homo sapiens, UniProt P11712); assay: CYP450 inhibition assay, human liver microsomes; format: in vitro ADME
CYP2C19 = CYP2C19 (Homo sapiens, UniProt P33261); assay: CYP450 inhibition assay, human liver microsomes; format: in vitro ADME
CYP3A4 = CYP3A4 (Homo sapiens, UniProt P08684); assay: CYP450 inhibition assay, human liver microsomes; format: in vitro ADME
CYP2D6 = CYP2D6 (Homo sapiens, UniProt P10635); assay: CYP450 inhibition assay, human liver microsomes; format: in vitro ADME
[6] = biological target: T2, E. granulosus ss topoisomerase I (Egtopo I) (Echinococcus granulosus, UniProt W6UT38); assay: Egtopo I-mediated DNA relaxation assay; format: biochemical, Echinococcus granulosus sensu stricto; conditions: read-out: IC50 Egtopo I activity; relaxation of supercoiled pBR322, 30 min 37 °C
T2 sequence (W6UT38 1-621): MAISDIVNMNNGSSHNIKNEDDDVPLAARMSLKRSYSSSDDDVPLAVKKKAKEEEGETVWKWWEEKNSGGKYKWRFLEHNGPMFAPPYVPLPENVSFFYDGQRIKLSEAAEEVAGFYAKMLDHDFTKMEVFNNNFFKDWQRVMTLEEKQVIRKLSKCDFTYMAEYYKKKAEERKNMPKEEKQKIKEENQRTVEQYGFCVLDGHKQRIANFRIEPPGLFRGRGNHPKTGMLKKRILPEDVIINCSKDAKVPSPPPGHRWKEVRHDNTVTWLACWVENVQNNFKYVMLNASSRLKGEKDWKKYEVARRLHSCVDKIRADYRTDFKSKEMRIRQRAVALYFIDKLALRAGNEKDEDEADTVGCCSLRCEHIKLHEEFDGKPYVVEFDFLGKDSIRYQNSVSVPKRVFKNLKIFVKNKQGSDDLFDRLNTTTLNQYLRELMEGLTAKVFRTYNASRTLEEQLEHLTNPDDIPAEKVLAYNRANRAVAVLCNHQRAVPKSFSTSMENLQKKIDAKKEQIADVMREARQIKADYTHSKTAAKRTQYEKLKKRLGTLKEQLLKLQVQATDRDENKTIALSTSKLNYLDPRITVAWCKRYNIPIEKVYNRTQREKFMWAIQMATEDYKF
How it was run: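 Kit-based relaxation assay with pBR322 (200 ng), Egtopo I (300 ng) and 0.1% BSA. Test compound at final 50, 100, 150, 200, 300, 400, 500 and 600 μM in assay buffer, 30 min at 37 °C. Stopped with 10% SDS plus loading buffer, run on 1% agarose and stained with ethidium bromide (5 μg/ml). IC50 from a nonlinear regression fit, n = 3.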

caspase-3 = assay: Caspase-3 activity assay in PSCs; format: cell-based, E. granulosus; conditions: 100 µM 24 h, vs vehicle controls
E. granulosus ss PSCs [7] = assay: TUNEL assay in PSCs; format: cell-based; conditions: 100 µM, 24 h
E. granulosus ss PSCs [8] = assay: DNA fragmentation assay in PSCs; format: cell-based; conditions: 50 μM, 24 h
[9] = Tolerability, organ weights and blood parameters, intraperitoneal study; format: in vivo, mice
How it was run: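 Microcyst-infected female BALB/c mice were dosed i.p. once daily for 3 days with test compound in saline (14, 28, 57 mg/kg; n = 10) or saline (n = 12). During treatment they were watched for emaciation, hunched back, ruffled coat, appetite and behaviour changes. Two weeks post-treatment, plasma was taken for haematology and biochemistry, and liver, kidneys, thymus and body were weighed.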

[10] = Tolerability, body weight and blood parameters, oral study; format: in vivo, mice
How it was run: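 In the oral study, infected BALB/c mice (n = 10 per group) were gavaged daily for 30 days with test compound in water, albendazole in 0.5% carboxymethyl cellulose, or water alone. Mice were monitored for morbidity signs and behaviour. Two weeks after treatment, plasma was collected, and body, liver, kidney and thymus weights were recorded.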

E. granulosus ss cysts [11] = assay: Transmission electron microscopy of cysts from treated mice; format: in vivo, Echinococcus granulosus sensu stricto
How it was run: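 Cysts came from infected BALB/c mice given test compound at 57 mg/kg, either i.p. once daily for 3 days or by gavage daily for 30 days, and from albendazole-treated (50 mg/kg p.o.) and untreated mice. Cyst ultrastructure was examined by transmission electron microscopy, covering the laminated layer, tegument, germinal layer and microtriches.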

[12] = 28 days oral treatment NOAEL in the rat; conditions: in vivo, 23 mg/kg/day
[13] = 28 days oral treatment NOAEL in the dog; conditions: in vivo, 5 mg/kg/day
[14] = dogs, oral 24 mg/kg/day for 30 days ref 20; cited from earlier work
[15] = rat, 28 days oral treatment ref 16; cited from earlier work
[16] = dog, 28 days oral treatment ref 16; cited from earlier work
bone marrow = conditions: mice, bone marrow ref 38, 39; cited from earlier work
[17] = tested on: Salmonella typhimurium strains; conditions: cited from earlier work
cystic echinococcosis = conditions: clinical study ref 5; cited from earlier work
[18] = 0 to 48 h, single 57 mg/kg i.p.

CYP2C9, sequence (P11712 whole entry): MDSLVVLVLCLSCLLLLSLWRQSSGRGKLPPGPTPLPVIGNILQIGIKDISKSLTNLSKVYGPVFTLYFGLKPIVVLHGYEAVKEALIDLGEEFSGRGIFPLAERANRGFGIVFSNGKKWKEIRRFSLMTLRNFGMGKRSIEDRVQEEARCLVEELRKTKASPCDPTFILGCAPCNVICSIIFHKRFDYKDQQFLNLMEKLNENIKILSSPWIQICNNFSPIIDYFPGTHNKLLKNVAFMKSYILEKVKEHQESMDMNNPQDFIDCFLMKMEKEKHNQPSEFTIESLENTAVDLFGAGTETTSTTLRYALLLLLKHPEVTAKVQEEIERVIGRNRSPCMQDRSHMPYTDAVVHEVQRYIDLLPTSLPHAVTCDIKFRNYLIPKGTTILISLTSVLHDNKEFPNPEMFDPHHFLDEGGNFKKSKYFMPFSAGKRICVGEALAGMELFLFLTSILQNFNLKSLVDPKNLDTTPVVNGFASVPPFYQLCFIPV
CYP2D6, sequence (P10635 whole entry): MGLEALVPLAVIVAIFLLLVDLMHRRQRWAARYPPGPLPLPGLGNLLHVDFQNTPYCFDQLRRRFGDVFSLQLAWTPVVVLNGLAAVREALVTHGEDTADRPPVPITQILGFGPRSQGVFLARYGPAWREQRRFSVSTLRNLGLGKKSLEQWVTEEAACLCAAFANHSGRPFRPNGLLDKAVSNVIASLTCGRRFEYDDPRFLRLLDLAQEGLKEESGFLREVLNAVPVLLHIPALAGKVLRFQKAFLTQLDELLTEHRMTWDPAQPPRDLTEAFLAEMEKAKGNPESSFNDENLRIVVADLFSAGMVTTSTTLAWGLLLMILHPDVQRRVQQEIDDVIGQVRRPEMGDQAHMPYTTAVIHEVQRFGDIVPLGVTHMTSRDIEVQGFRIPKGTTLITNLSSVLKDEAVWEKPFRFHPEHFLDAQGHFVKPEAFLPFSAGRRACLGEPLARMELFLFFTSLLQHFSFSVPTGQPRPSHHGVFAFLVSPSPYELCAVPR
CYP3A4, sequence (P08684 whole entry): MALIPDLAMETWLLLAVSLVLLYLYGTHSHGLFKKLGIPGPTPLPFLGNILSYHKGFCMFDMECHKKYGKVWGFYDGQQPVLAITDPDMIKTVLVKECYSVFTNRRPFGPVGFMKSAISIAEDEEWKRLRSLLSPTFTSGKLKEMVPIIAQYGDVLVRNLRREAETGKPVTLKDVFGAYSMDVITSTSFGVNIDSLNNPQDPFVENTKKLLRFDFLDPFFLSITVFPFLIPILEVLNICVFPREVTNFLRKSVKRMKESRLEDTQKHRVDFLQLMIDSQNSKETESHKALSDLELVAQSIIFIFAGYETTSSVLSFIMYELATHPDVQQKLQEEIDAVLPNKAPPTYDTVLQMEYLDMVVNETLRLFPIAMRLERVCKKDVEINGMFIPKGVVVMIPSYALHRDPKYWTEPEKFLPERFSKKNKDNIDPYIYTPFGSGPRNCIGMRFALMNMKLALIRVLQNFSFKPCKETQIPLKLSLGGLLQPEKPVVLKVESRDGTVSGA
CYP2C19, sequence (P33261 whole entry): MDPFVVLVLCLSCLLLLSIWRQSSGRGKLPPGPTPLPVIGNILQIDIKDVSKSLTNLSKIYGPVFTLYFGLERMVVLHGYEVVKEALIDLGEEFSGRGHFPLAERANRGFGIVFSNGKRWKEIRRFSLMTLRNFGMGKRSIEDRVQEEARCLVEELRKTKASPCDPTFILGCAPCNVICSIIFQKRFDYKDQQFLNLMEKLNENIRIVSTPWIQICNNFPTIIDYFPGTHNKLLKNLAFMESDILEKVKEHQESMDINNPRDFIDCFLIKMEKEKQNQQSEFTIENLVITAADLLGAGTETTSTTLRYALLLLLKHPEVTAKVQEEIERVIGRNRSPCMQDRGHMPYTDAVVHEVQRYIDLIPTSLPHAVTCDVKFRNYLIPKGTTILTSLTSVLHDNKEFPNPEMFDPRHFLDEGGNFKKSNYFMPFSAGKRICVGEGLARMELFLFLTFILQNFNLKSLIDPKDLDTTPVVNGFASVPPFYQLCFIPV

Compound: COc1ccc2nc3cc(Cl)ccc3c(Nc3cc(CN4CCCC4)c(O)c(CN4CCCC4)c3)c2n1 [PND, pyronaridine]
- LC50 [1]: 49 ± 0.2 µM
- cyst mortality (E. granulosus ss cysts [2]; 57 mg/kg i.p. q.d. 3 days): 100%
- wet cyst weight reduction (E. granulosus ss cysts [2]; 57 mg/kg i.p. q.d. 3 days, vs unmedicated mice): 38.7%
- growth of cysts (E. granulosus ss cysts [2]; 14, 28 and 57 mg/kg i.p. q.d. 3 days): successfully suppressed the growth of cysts
- cysts killed (mortality rate) (E. granulosus ss cysts [3]; PND 57 mg/kg p.o. q.d. 30 days): 90.7%
- parasite wet weight reduction (E. granulosus ss cysts [3]; PND 57 mg/kg p.o. q.d. 30 days, vs vehicle control): 42.4%
- cyst counts (E. granulosus ss cysts [4]; 200 μM microinjected, 35 cysts/mouse transferred, 30 days): 6.4 ± 1.2
- parasite wet weight reduction (E. granulosus ss cysts [4]; 200 μM microinjected, 30 days post-treatment, vs saline group): 52.3%
- cysts killed after microinjection (E. granulosus ss cysts [4]; microinjection with PND): more than 90%
- average concentration in the liver [5, 18]: 435.7 µmol/kg
- average concentration in the lungs [5, 18]: 122.5 µmol/kg
- average plasma concentration [5, 18]: 1.5 µM
- Kp ([5]; liver/plasma): 290
- Kp ([5]; lungs/plasma): 81.7
- IC50 (CYP1A2): > 10 µM
- IC50 (CYP2C9): > 10 µM
- IC50 (CYP2C19): > 10 µM
- IC50 (CYP3A4): > 10 µM
- IC50 (CYP2D6): 1.53 µM
- IC50 [6]: 209.7 ± 1.1 µM
- increase in caspase-3 activity (caspase-3): 20 fold
- TUNEL staining (DNA fragmentation) (E. granulosus ss PSCs [7]): abundant TdT dUTP nick-end labeling (TUNEL)-positive cells were observed
- DNA ladder on agarose gel (E. granulosus ss PSCs [8]): a clear pattern of DNA fragmentation (DNA ladder) was observed
- behaviour and adverse effects ([9]; 14, 28, 57 mg/kg i.p. q.d. 3 days): without obvious adverse effects
- liver weight ([9]; high-dosage group (57 mg/kg i.p.), vs control): a minor increase in liver weight
- body weight ([10]; PND 57 mg/kg p.o. 30 days): minor loss of body weight
- cyst ultrastructure (TEM) (E. granulosus ss cysts [11]; PND 57 mg/kg, both i.p. and p.o.): devastating damage of the cyst tissues
- NOAEL at 28 days [12]: 3.7 mg/kg/day
- NOAEL at 28 days [13]: 2.7 mg/kg/day
- tolerability [14]: well tolerated
- no observed adverse effect level (NOAEL) [15]: 23 mg/kg/day
- no observed adverse effect level (NOAEL) [16]: 5 mg/kg/day
- micronucleus frequency (bone marrow): no increase in micronucleus frequency in the bone marrow
- Ames mutagenicity ([17]; strain TA1537 ref 40): evidence of bacterial mutagenicity
- Ames mutagenicity ([17]; strains TA100, TA98, TA1535 and TA1538 ref 40): did not induce mutations

Compound: CCCSc1ccc2nc(NC(=O)OC)[nH]c2c1 [ABZ, albendazole]
- LC50 [1]: 79.2 ± 3.9 µM
- cyst mortality rate (E. granulosus ss cysts [3]; ABZ 50 mg/kg p.o. q.d. 30 days): 22.2%
- cyst weight reduction (E. granulosus ss cysts [3]; ABZ 50 mg/kg p.o. q.d. 30 days): 48.1%
- body weight ([10]; ABZ 50 mg/kg p.o. 30 days): minor loss of body weight
- cyst ultrastructure (TEM) (E. granulosus ss cysts [11]; ABZ 50 mg/kg, p.o.): did not exhibit obvious ultrastructural changes
- CE cases that did not respond favorably to treatment (cystic echinococcosis): approximately 40%
